RGS4 inh: human RGS4 inhibition. P49798. HEK293 M3R/RGS4 inducible, Fluo-4 calcium flux; hits give high values; triggered by carbachol at its EC20. B-score at 10 µM. 0.45% of 310,000 active;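 active means B-score, a plate-corrected calcium signal, over three deviations above library mean, with baseline fluorescence within five deviations of library mean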;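 further: RGS4 expression induced by doxycycline in cells with stable M3 receptor; B-score is computed from the integrated fluorescence ratio over baseline after carbachol; higher B-score means a larger calcium signal and so more RGS4 inhibition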
Target sequence (P49798 whole entry, looked up): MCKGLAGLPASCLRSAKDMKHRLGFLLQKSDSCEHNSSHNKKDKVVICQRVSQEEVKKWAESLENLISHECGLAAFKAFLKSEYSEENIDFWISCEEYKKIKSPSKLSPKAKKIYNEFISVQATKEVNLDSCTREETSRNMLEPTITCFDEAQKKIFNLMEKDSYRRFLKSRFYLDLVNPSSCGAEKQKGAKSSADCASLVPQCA
RGS4 act: potentiators or activators of RGS4; 0.92% of 310,000 active; HEK293 M3R/inducible RGS4, carbachol calcium flux Fluo4; hits give low values; B-score at 10 µM; AID 463111;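 active means B-score of the integrated calcium signal more than 4 SD below the library mean, with starting fluorescence not abnormally high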;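 further: negative B-score means reduced calcium response which marks RGS4 activation or potentiation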
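Assay system: Inducible-RGS4 HEK293 cells carrying M3 receptor | Schedule: Compound preincubation 20 min at room temperature before agonist | Signal: Kinetic calcium fluorescence imaging with Fluo4-AM dye, 2 µM | Read-out basis: B score from integrated fluorescence ratio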
MrgX1 agonist: human MrgX1 receptor agonism, primary screen | MrgX1-HEK293 cells, Fluo-4 calcium fluorescence, agonist mode; hits give high values | B-score at 10 µM | AID 588627 | 0.44% of 310,000 active | Q96LB2;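 active means calcium response B-score plate-corrected fluorescence ratio at least 3 library SD, with starting fluorescence B-score inside 5 SD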
Target sequence (Q96LB2 whole entry, looked up): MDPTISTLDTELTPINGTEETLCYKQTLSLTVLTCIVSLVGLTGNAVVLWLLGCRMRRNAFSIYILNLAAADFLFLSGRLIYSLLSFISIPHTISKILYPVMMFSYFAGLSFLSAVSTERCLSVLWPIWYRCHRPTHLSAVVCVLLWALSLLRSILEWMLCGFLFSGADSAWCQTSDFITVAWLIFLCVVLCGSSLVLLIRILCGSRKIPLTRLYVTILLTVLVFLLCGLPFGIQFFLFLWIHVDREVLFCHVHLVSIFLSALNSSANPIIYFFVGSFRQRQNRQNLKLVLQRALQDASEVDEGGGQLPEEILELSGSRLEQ
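System: HEK293 cells stably expressing human MrgX1 receptor; Dosing: test compound in the initial addition of three; Schedule: overnight plating, then 30 min 37 °C plus 30 min room-temperature dye loading; Detection: kinetic calcium dye fluorescence, Fluo-4 NW; Controls: per-plate positive and negative controls for Z′ factor.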
MrgX1 antag: antagonists of human MrgX1 receptor | 1.3% of 310,000 active | MRGX1-HEK293 calcium flux, Fluo-4, BAM8-22 antagonism; hits give low values | AID 588676 | B-score at 10 µM | Q96LB2;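 active means calcium-response B-score plate-corrected more than 3 library SD below zero, starting fluorescence within 5 deviations, no agonist response on first addition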;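 further: peak minus trough fluorescence over baseline after final BAM8-22 challenge near maximal dose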
MrgX1 allo act: allosterically activates human MrgX1 receptor signaling; Q96LB2; MrgX1-HEK293, Fluo-4 calcium flux, FDSS; hits give high values; B-score at 10 µM; 0.63% of 310,000 active; AID 588675;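 active means plate-corrected calcium response at least 3 library SD above typical, normal starting fluorescence, not activating the receptor alone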;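 further: compound read alongside a low EC10 to EC30 dose of BAM8-22 agonist; peak minus trough fluorescence over baseline measured at the second addition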
Of the large screens only hits and unclear results are named; the others gave an inactive call. Shown are actives, neighbours in structure and some others; about 3.5% of the full set was active somewhere.

C[n+]1c2n(c3ccccc31)N=C(c1ccc(-c3ccccc3)cc1)CS2	MrgX1 antag -6.5
O=C1N=NC(=O)N1c1ccccc1	none
O=C(Nc1ccc(-c2nc3ccccc3s2)c(OC(=O)c2ccccc2)c1)c1ccccc1	MrgX1 antag -4.8
COc1ccc(NC(=O)N2CCCC2C(=O)NCc2cccs2)cc1 (configuration not stated)	none
Cc1c(CCOC(=O)c2ccccc2)sc[n+]1Cc1ccccc1	RGS4 act -10.4
CC(C)N(CCCNC(=O)c1ccc(CS(=O)(=O)c2c(Cl)cccc2Cl)o1)Cc1ccccc1	RGS4 act -8.6
COc1ccc(C2C(C#N)=C(N)SC(N)=C2C#N)cc1OC	MrgX1 antag -4.6
Oc1c(Br)cc(Cl)cc1C=Nc1ccccc1Br	none
COc1ccc(OC)c(CCNC(=O)C(C)n2nc(C)c3c(C)n(-c4ccc(C)cc4)nc3c2=O)c1 (configuration not stated)	none
CCOc1cccc(CNc2ccc(O)cc2)c1OCc1ccc(Cl)cc1Cl	none
Cc1ccc(N(CC(=O)N2CCN(c3ccccc3F)CC2)S(=O)(=O)c2c(C)noc2C)cc1	none
Cc1ccc(CSC2=NCCN2C(=O)c2ccc([N+](=O)[O-])cc2)cc1	none
COc1ccc(-n2cccc2C=O)cc1	none
C=C(C)C1CC=C(C)/C(=N\NC(=O)CCC(=O)Nc2ccc(C)c(C)c2)C1 (configuration not stated)	none
COC(=O)c1cc(C(=O)OC)cc(N2C(=O)CC(Sc3nc(C)cc(C)n3)C2=O)c1 (configuration not stated)	none
CC[C@H](C)[C@@H]1NC(=O)c2cc([N+](=O)[O-])cc(I)c2SC[C@@H](C(N)=O)NC(=O)[C@H](CCCCN)NC1=O	MrgX1 antag -6.6 (no result: RGS4 inh, RGS4 act)
CC(C)(C)C(=O)/C(=C\c1ccc([N+](=O)[O-])cc1)n1cncn1	RGS4 inh 14.3, MrgX1 agonist 34.5
COC(=O)C1Cc2ccccc2CN1S(=O)(=O)c1ccc(F)cc1 (configuration not stated)	none
COc1ccc(OC)c(N(CC(=O)N2CCCC2)S(=O)(=O)c2ccc(C)cc2)c1	none
CC1(CCc2ccccc2)NC(=O)N(CC(=O)N2CC(=O)Nc3ccccc32)C1=O (configuration not stated)	none
COCCCn1c(=O)c2sccc2n(Cc2cc(C(=O)OC)ccc2OC)c1=O	none
COC(=O)Cn1c(=NC(=O)c2sc3ccccc3c2Cl)sc2cc(S(N)(=O)=O)ccc21	none
COc1ccc(CCN2C(=O)CSC2=Nc2ccc(C(C)C)cc2)cc1OC	RGS4 act -7.2
COc1cc(/C=C2/CC/C(=C/c3ccc(O)c(OC)c3)C2=O)ccc1O	MrgX1 agonist 57.8
COc1cc(/C=C2\SC(=S)N(N(C)c3ccccc3)C2=O)ccc1O	MrgX1 agonist 33.9
O=C(NCCN1CCOCC1)c1ccc2c(c1)N(Cc1ccc(Cl)cc1)C(=O)CS2	RGS4 act -7.3
COc1ccccc1CN1CCNC(=O)C1CC(=O)NC1Cc2ccccc2C1 (configuration not stated)	none
COc1ccc2cc(/C=C3\SC(=S)NC3=O)c(N3CCOCC3)nc2c1	MrgX1 antag -6.92
CS(=O)(=O)N(CC(=O)N1CCCCCC1)c1cccc([N+](=O)[O-])c1	none
COc1ccc(-c2nn(-c3ccccc3)cc2/C=C2/SC(=S)N(CCC(=O)O)C2=O)cc1	RGS4 act -7.2, MrgX1 antag -6
O=[N+]([O-])c1ccccc1S(=O)(=O)Oc1ccc(/C=N/n2cnnc2)cc1	none
COc1cc(Cl)c(C)cc1NC(=O)COC(=O)C1=COCCO1	none
CCn1c(C)c(C(C)=O)c(N2CCN(C(c3ccccc3)c3ccccc3)CC2)nc1=S	RGS4 act -7.4
COC(=O)c1ccc(CN2CCC(CO)(CCOc3ccccc3)CC2)cc1	RGS4 act -6.95
O=C(NC1CCCC1)C(c1ccccc1F)N(C(=O)c1ccco1)C1CCCC1 (configuration not stated)	RGS4 act -7.13
Cc1ccc(NC(=O)c2cccc(NC3=NC4CS(=O)(=O)CC4S3)c2)cc1 (configuration not stated)	none
NC(=S)N/N=C/c1c[nH]c2ccc(OCc3ccccc3)cc12	RGS4 act -7.1
COC(=O)C1=C(C(=O)OC)[C@@H]2N(Cc3ccccc3)c3ccccc3[C@@]23C[C@@H](CO)N(C(=O)NC2CCCC2)C3=N1	none
N#Cc1c(NC(=S)NC(=O)c2ccccc2)sc2c1CCN(CCc1ccccc1)C2	MrgX1 agonist 58
Cc1c(OC(C)C(=O)NCCCN2CCOCC2)ccc2c3c(c(=O)oc12)CCC3 (configuration not stated)	none
Cc1cc(C)c2nc(N3CCC(C(=O)NCCCN4CCCCC4)CC3)sc2c1	RGS4 act -7.9
CC(C)(C)c1ccc(-n2ncc3c2CCCC3NC(=O)c2ccncc2)cc1 (configuration not stated)	RGS4 act -8.89
O=C(NCC1CCCCC1)c1cccnc1Cl	none
CC1(C#CC[N+]2(C)CCCCC2)CCC2C(O1)c1ccccc1OC2(C)C (configuration not stated)	RGS4 act -7
Cc1ccc(C(CNS(=O)(=O)c2ccc(C)cc2)N2CCN(C)CC2)cc1 (configuration not stated)	none
Cc1ccc(Nc2c([N+](=O)[O-])ccc3nonc23)cc1C	none
COc1ccc(NS(=O)(=O)c2ccc(O)c(NC(=O)c3ccc(S(=O)(=O)N4CCCCCC4)cc3)c2)cc1	RGS4 act -7.76
CCC1=NN(C(=O)c2ccc(Cl)cc2)C(O)(c2ccc(C)cc2)C1 (configuration not stated)	MrgX1 allo act 7.3
COc1ccc(OCc2ccc(/C=N\NC(=O)c3sccc3C)o2)cc1	none
COCCCN=C1NN=C(c2cc(C)n(Cc3ccco3)c2C)CS1	MrgX1 allo act 10.5
O=C1Nc2ccc(S(=O)(=O)N3CCCC3)c3cccc1c23	none
O=C(N/N=C/c1cn(-c2ccccc2)nc1-c1cccs1)c1ccccc1F	RGS4 act -7.36
CCC1(CC)Cc2ccccc2C(C2=C(O)CC(C)(C)CC2=O)=N1	MrgX1 antag -4.8
O=C(O)CC(NC(=O)C12CC3CC(CC(C3)C1)C2)c1ccc(OC2CCCC2)cc1 (configuration not stated)	none
C[n+]1ccccc1/C=C/c1cc(Br)ccc1O	RGS4 act -8.51
CC1(C)[C@@H](O)CC[C@]2(C)C3C(O)C=C4[C@H]5C[C@@](C)(C(=O)O)CC[C@]5(C)CC[C@]4(C)[C@]3(C)CC[C@@H]12 (some centres not stated)	MrgX1 agonist 29
CCOC(=O)C1=C(COC(=O)/C=C/c2ccccc2Cl)NC(=O)NC1C (configuration not stated)	MrgX1 allo act 8.47
COc1ccccc1N1CCN(C(=O)COc2cc(C)cc(C)c2)CC1	none
CC(=O)[C@H]1CC[C@H]2[C@@H]3CCC4=CC(=O)CC[C@]4(C)[C@H]3[C@H](O)C[C@]12C	none
COc1cc(OC)cc(C(=O)NC(C(=O)N2CCc3ccccc3C2)C(C)C)c1 (configuration not stated)	none
CCC1CCCCN1CCCNC(=O)c1ccc2c(c1)N(Cc1c(F)cccc1Cl)C(=O)CS2 (configuration not stated)	RGS4 act -8.2
CN(CCC#N)C(=O)COC(=O)/C=C/c1ccc2c(c1)OCO2	MrgX1 antag -6
COCCN=c1scc(-c2cccs2)n1/N=C/c1ccc(O)c(O)c1O	MrgX1 allo act 15.5
O=C1CCCc2nc(N3CCN(C(c4ccccc4)c4ccccc4)CC3)ncc21	RGS4 act -7.04
